Screening data deposited in PubChem BioAssay by several laboratories.
SENP1 FRET inh = blocks the human SENP1 SUMO protease catalytic domain; hit rate 0.21% among 360,000; Q9P0U3; recombinant SENP1 catalytic domain, CyPet-SUMO1-YPet FRET cleavage; inhibition, % at 10 µM; AID 624204;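 active = inhibition at least 30% at 10 µM, raw YFP signal under a set limit, fluorescence ratio 0.5 to 1.5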;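 also: 0% = enzyme with DMSO and 100% = no enzyme wells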
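Material: hSENP1 catalytic domain, recombinant; medium: Tris pH 8 with BME, BSA, NP40 and catalase; compound: single concentration of 10 µM compound, 0.5% DMSO final; technique: FRET read of cyan and yellow fluorescence; timing: 50 min enzyme reaction, room temperature, light-protected; reagent: SFCypet-SUMO1-SFYpet substrate at 25 nM; control set: no-enzyme low, enzyme-DMSO high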
ABCB6 inh MLPCN = inhibitors of human ABC transporter ABCB6 | K562-ABCB6 porphyrin accumulation, flow cytometry, 1 h; stronger effect = lower value | hit rate 0.19% among 360,000 | AID 602162 | Q9NP58 | fluorescence ratio to DMSO, % at 10 µM;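 active = fluorescence ratio to DMSO below 75%, the collection mean minus 3 SD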;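 also: signal is porphyrin accumulated inside mitochondria; 100% equals median channel fluorescence of DMSO control wells; lower ratio means ABCB6 inhibition with less porphyrin fluorescence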
FAS TE block = inhibitors of human fatty acid synthase thioesterase domain | P49327 | recombinant FAS-TE, OMFH fluorogenic substrate, fluorescence endpoint | inhibition, % at 15 µM | hit rate 0.67% among 360,000;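 active = compounds whose normalised, plate-corrected inhibition of enzyme fluorescence in the single-dose primary screen is 50% or more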;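 also: 0% = DMSO with enzyme and 100% = substrate without enzyme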
iPSC survival up = increases survival of single human iPS cells; hit rate 0.044% among 360,000; survival enhancement, % at 20 µM; hiPSC single-cell survival, ATPlite luminescence; 100% = ROCK inhibitor wells, 0% = DMSO; AID 602274; in the data active = survival enhancement above about 18%;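 also: cells exposed to compounds for 16 hours before the ATP read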
SENP1 conf = SENP1 (human) inhibition, single concentration confirmation; shares compounds with SENP1 FRET inh; recombinant SENP1, CyPet-SUMO1-YPet FRET cleavage; inhibition, % at 10 µM; hit rate 34% among 520; AID 651678; in the data active = inhibition mostly above about 35%, no sharp cut-off; inactive = mostly below about 32%;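 also: 0% = enzyme with DMSO and 100% = no enzyme control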
SENP1 kinetic = SENP1 (human) inhibition, kinetic confirmation | shares compounds with SENP1 FRET inh | inhibition, % at 10 µM | AID 651690 | hit rate 26% among 520 | recombinant SENP1, CyPet-SUMO1-YPet FRET kinetic cleavage; in the data active = inhibition mostly above about 32%, no sharp cut-off; inactive = mostly below about 29%;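 also: 0% = DMSO with enzyme and 100% = no enzyme substrate only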
An asterisk follows results filed as active; x = no result given. A selection: hits, their analogues and other compounds. The true share with any hit is near 1.1%.

SMILES | SENP1 FRET inh | ABCB6 inh MLPCN | FAS TE block | iPSC survival up | SENP1 conf | SENP1 kinetic
O=C(Nc1nccs1)c1cc2cc(Cl)ccc2oc1=O | 44.6* | 98.0 | -3.5 | -0.5 | 96.5* | 82.6*
CCCc1cc(=O)n2[nH]c(C)c(-c3ccccc3)c2n1 | -1.3 | 108.0 | -6.2 | 14.6 | x | x
COc1ccc(CNC(=O)COC(=O)c2ccc3ccccc3n2)cc1 | 37.6* | 103.0 | -6.2 | -0.4 | 26.1 | 23.1
CSc1ccc(S(=O)(=O)NCCCOC(C)C)cc1 | 3.0 | 101.0 | -2.3 | 0.2 | x | x
CC1CC(C)CN(C(=O)C2CCC(CNS(=O)(=O)c3ccccc3)CC2)C1 (stereo not drawn) | 0.2 | 95.0 | 0.6 | -0.4 | x | x
O=C(NNC(=S)NC(=O)c1ccccc1Cl)c1cccc([N+](=O)[O-])c1 | 1.6 | 90.0 | 5.4 | 0.1 | x | x
Nc1cccc2c1C(=O)c1ccc(Cl)cc1C2=O | 30.1* | 200.0 | -0.2 | 0.8 | 33.0 | 16.1
CN1C(=O)C(CC#N)(C2(CC#N)C(=O)N(C)c3ccccc32)c2ccccc21 (stereo not drawn) | 0.3 | 101.0 | -8.2 | -2.9 | x | x
COc1cc(Cn2c3ccc(NC(=O)CCc4ccccc4)cc3c(=O)n2C)ccc1F | 32.9* | 105.0 | -3.4 | 0.5 | 3.8 | 4.8
COc1ccccc1CNC(=O)COc1ccc(S(=O)(=O)N2CCOCC2)cc1C | -1.3 | 108.0 | -1.4 | -0.6 | x | x
CCCCNC(=O)CSc1nc2ccccc2n1S(=O)(=O)c1ccc(Br)cc1 | 1.1 | 100.0 | 0.3 | 1.0 | x | x
O=C(Nc1ccc(Br)cc1)C1CCCN(C2=NS(=O)(=O)c3ccccc32)C1 (stereo not drawn) | 2.1 | 103.0 | 6.7 | 2.3 | x | x
CCN(CC)c1ccc(N=C2C=CC(=O)C=C2NC(C)=O)cc1 | 66.3* | 143.0 | -4.1 | -1.3 | 14.1 | 12.4
Cc1ccc(C)c(NC(=O)COC(=O)c2ccc3ccccc3n2)c1 | 38.4* | 133.0 | -10.5 | -2.8 | 21.9 | 18.4
COc1ccc(Cn2c(CCC(=O)NCCC(C)C)nc3ncccc3c2=O)cc1 | -3.8 | 99.0 | 6.6 | -0.3 | x | x
COc1ccc(NC(=O)CSc2nc(N)c(C#N)cc2C#N)cc1 | -26.7 | 98.0 | 26.7 | -0.5 | x | x
COc1cc(/C=C/c2onc(C)c2[N+](=O)[O-])cc(OC)c1OC | 48.6* | 104.0 | -0.9 | -0.3 | 9.3 | 10.1
Cc1cc(C)cc(OCC(=O)Nc2ccc(-n3cnnn3)cc2)c1 | -1.0 | 97.0 | 1.2 | -0.2 | x | x
CCN1/C(=C\C=C2\C(=O)N(c3ccccc3)C(=S)N2C)Sc2ccccc21 | 34.6* | 356.0 | 3.1 | -3.0 | -3.4 | 0.2
CCCCNC(=O)c1nc(C2CCN(S(=O)(=O)c3ccc(OC(F)(F)F)cc3)CC2)oc1-c1ccccc1 | 2.8 | x | x | x | x | x
CCN(CC)C(=O)Cn1cc(C(=O)C(=O)N2CC=C(c3ccccc3)CC2)c2ccccc21 | 65.2* | 134.0 | 4.6 | -0.5 | 63.4* | 65.5*
CC(C)Nc1ncnc2c1ncn2[C@H]1CN(Cc2ccccc2)C[C@@H](CO)O1 | 1.4 | 100.0 | -8.5 | -0.8 | x | x
CCCCN1CC(N(C)CCN(C)C)CS1(=O)=O (stereo not drawn) | -1.5 | 97.0 | -6.1 | -1.0 | x | x
CC(=O)c1ccccc1Oc1nc(CN2CCOCC2)nc2scc(-c3cccs3)c12 | 44.1* | 95.0 | 6.4 | 4.4 | 52.4* | 33.0*
O=CNc1ccc2c(c1)Cc1cc([N+](=O)[O-])ccc1-2 | 48.3* | 102.0 | 15.9 | -3.7 | 26.8 | 19.9
SMILES | SENP1 FRET inh | ABCB6 inh MLPCN | FAS TE block | iPSC survival up | SENP1 conf | SENP1 kinetic
O=C(NC(Cc1ccccc1)c1nc2ccccc2[nH]1)c1ccc(Cl)c([N+](=O)[O-])c1 (stereo not drawn) | -4.8 | 104.0 | 25.5 | -3.5 | x | x
CSc1nnc(C(C)(C)C)c(=O)n1/N=C/c1c(O)ccc2ccccc12 | 33.1* | 92.0 | -2.8 | 1.3 | -6.7 | 3.0
CC[C@@H]1C(c2cccc(Cl)c2)=NN(c2ccc(Br)cc2)[C@H]1C(=O)N1CCOC1=O | -37.9 | 94.0 | 41.9 | 1.9 | x | x
COc1ccc(-c2nnc(C)c3nocc23)cc1 | 37.0* | 227.0 | -5.7 | 0.9 | 22.7 | 20.9
COc1ccc(S(=O)(=O)Cc2ccc(C(=O)NC3CCCCC3)o2)cc1 | 2.5 | 101.0 | -4.4 | -0.5 | x | x
Cc1c(/C=N/Nc2ccc([N+](=O)[O-])cn2)c2ccccc2n1Cc1ccccc1 | 63.3* | 186.0 | -0.6 | 0.0 | 6.7 | 8.6
COc1cc(O)c(C=Nc2ccccc2NS(=O)(=O)c2ccc(C)cc2)c(OC)c1 | 51.1* | 161.0 | 4.3 | 1.7 | 74.0* | 67.2*
Cc1nc2ccc(S(=O)(=O)N(C)CC(=O)NCc3ccc(N(C)C)cc3)cc2s1 | 56.5* | 100.0 | -9.8 | 0.2 | 14.8 | 14.5
COC(=O)CSc1nc2cc(OC)ccc2cc1C#N | 37.4* | 96.0 | 17.0 | -2.5 | 16.4 | 3.0
CCC(=NN=C(CC)c1ccccc1O)c1ccccc1O | 46.6* | 96.0 | 23.6 | 10.9 | 130.1* | 73.4*
CCOC(=O)c1c(C#N)c(SCC(=O)Nc2ccc(OC)cc2)nc2c1CN(CC)CC2 | 40.2* | 103.0 | 1.7 | -2.5 | 20.2 | 11.1
c1cc(Nc2cccc3nccnc23)c2nccnc2c1 | 51.6* | 96.0 | 3.5 | -2.1 | 61.0* | 41.3*
Cc1ccc(S(=O)(=O)N(C)C)cc1NC(=O)CN1C(=O)NC2(CCCCCCC2)C1=O | 1.9 | 97.0 | -1.0 | 0.8 | x | x
CCN(CC)S(=O)(=O)c1ccc(N2CCOCC2)c(NC(=O)c2ccc(C#N)cc2)c1 | 35.9* | 96.0 | -5.6 | 1.3 | 0.3 | 8.8
COCCCNC(=S)Nc1c(C)cc(C)cc1C | -0.7 | 96.0 | -5.9 | -0.7 | x | x
Cc1cc(-c2ccccc2)nc(=O)[nH]1 | 35.0* | 116.0 | -23.0 | -1.8 | 1.4 | 12.9
O=C(NCCSCc1ccccc1)c1ccc(C2SCC(=O)N2Cc2ccccc2)cc1 (stereo not drawn) | 63.1* | 100.0 | 20.5 | -2.1 | 44.7* | 50.1*
Brc1cc(Br)c2nc3c(cc2c1)CCC3 | 33.0* | 102.0 | 14.4 | -0.4 | 2.8 | 7.4
Cc1cccn2cc(CCNC(=O)c3cccs3)nc12 | 2.3 | 91.0 | -2.8 | -0.5 | x | x
CCOc1ccccc1OCCC(=O)OCC(=O)Nc1c(C)nn(-c2ccccc2)c1C | 1.5 | 97.0 | -5.3 | 0.1 | x | x
CC1(C)CC(=O)C2=C(C1)Nc1ccccc1NC2c1ccccc1F (stereo not drawn) | 36.3* | 95.0 | -8.2 | -0.4 | -1.6 | -0.6
OC(c1ccccc1)c1nc(/C=C/c2ccccc2)cs1 (stereo not drawn) | 0.0 | 98.0 | 11.7 | -0.7 | x | x
CN1CCN(C2=Nc3c(Cl)cc(Cl)c4cccc2c34)CC1 | 82.2* | 156.0 | -6.1 | -0.6 | 101.0* | 56.7*
O=C(Nc1cccnc1)c1c(F)c(F)c(F)c(F)c1F | -0.3 | 96.0 | -5.9 | -0.5 | x | x
O=C(OCc1cccc(Cl)c1)c1cc(S(=O)(=O)N2CCCCC2)ccc1N1CCOCC1 | 0.8 | 92.0 | 26.4 | 0.6 | x | x
